“Also recorded” adds a separate entry of the source.
Tests used:
[1] = Exposure-toxicity relationship, sigmoid E-max model; format: in vivo, human
Method in brief: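 Patients received a 1-h IV infusion of test compound daily × 5 every 21 days. Toxicity measure was the cycle 1 nadir of ANC and platelets, expressed as % decrease. Exposure metrics were total test compound AUC (day 1, cycle 1) and administered daily dosage level. Total rather than lactone parameters were used.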

[2] = Phase I dose escalation: dose limiting toxicities, MTD and CTCAE 3.0 toxicities; format: in vivo, human
Method in brief: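 Adults (>18 y) had refractory solid tumors, ECOG ≤2 and adequate marrow, hepatic and renal function. Test compound in 5% dextrose (0.05–0.5 mg/mL) was given as a 1-h IV infusion daily × 5 every 21 days, within 4 h of reconstitution. Premedication was oral dexamethasone, ondansetron, loratadine, famotidine and diphenhydramine. […] DLTs were assessed in cycle 1 by CTCAE v3.0. MTD was the level below that giving DLT in ≥2 patients.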

UGT1A8 = details: cited from earlier work
[3] = cycle 1, all patients, sigmoid E-max model
[4] = total AR-67 AUC day 1 of cycle 1, sigmoid E-max model
[5] = CTCAE related toxicities, Blood/bone marrow
[6] = CTCAE related toxicities, Cardiac general
[7] = CTCAE related toxicities, Constitutional symptoms
[8] = CTCAE related toxicities, Dermatology/skin
[9] = CTCAE related toxicities, Gastrointestinal
[10] = CTCAE related toxicities, Hemorrhage/bleeding
[11] = CTCAE related toxicities, Infection
[12] = CTCAE related toxicities, Metabolic/laboratory
[13] = CTCAE related toxicities, Musculoskeletal
[14] = CTCAE related toxicities, Neurology
[15] = CTCAE related toxicities, Pulmonary

With `CC[C@@]1(O)C(=O)OCc2c1cc1n(c2=O)Cc2c-1nc1ccc(O)cc1c2[Si](C)(C)C(C)(C)C` [AR-67, 7-t-butyldimethylsilyl-10-hydroxycamptothecin] the “dosage level ED50 (95% CI) for % decrease in ANC” value [1, 3] was 6.1 (4.3 – 8.7) mg/m^2, the “dosage level ED50 (95% CI) for % decrease in platelets” value [1, 3] was 4.9 (3.2 – 7.6) mg/m^2 and the “AUC ED50 (95% CI) for % decrease in ANC” value [1, 4] was 323.6 (231.9 – 451.6) hr*ng/mL. The “AUC ED50 (95% CI) for % decrease in platelets” value [1, 4] was 364.2 (249.4 – 531.9) hr*ng/mL, the “Common Grade 3 and 4 toxicities: anemia” value ([2]; 26 patients, all dosage levels) was 11.5% and the “Common Grade 3 and 4 toxicities: fatigue” value ([2]; 26 patients, all dosage levels) was 15.4%. For the same compound, the “Common Grade 3 and 4 toxicities: leukopenia (leukocytopenia)” value ([2]; 26 patients, all dosage levels) was 23%, the “Common Grade 3 and 4 toxicities: neutropenia” value ([2]; 26 patients, all dosage levels) was 11.5% and the “Common Grade 3 and 4 toxicities: thrombocytopenia” value ([2]; 26 patients, all dosage levels) was 15.4%. The Diarrhea ([2]; 26 patients, all dosage levels) was “No diarrhea; also recorded: none of the patients experienced”, the “Infusion related allergic (hypersensitivity) reactions” value ([2]; 26 patients, premedicated, cremophor-ethanol formulation) was “none of the patients experienced; also recorded: no patients exhibited hypersensitivity reactions” and the “Hemoglobin, Grade 1” value [2, 5] was 8. The “Hemoglobin, Grade 2” value [2, 5] was 12, the “Hemoglobin, Grade 3” value [2, 5] was 6 and the “Hemoglobin, Grade 4” value [2, 5] was 0. The “Hemoglobin, Total” value [2, 5] was 26, the “Leukocytes (total WBC), Grade 1” value [2, 5] was 18 and the “Leukocytes (total WBC), Grade 2” value [2, 5] was 15. The “Leukocytes (total WBC), Grade 3” value [2, 5] was 8, the “Leukocytes (total WBC), Grade 4” value [2, 5] was 0 and the “Leukocytes (total WBC), Total” value [2, 5] was 41. The “Monocytopenia, Grade 1” value [2, 5] was 0, the “Monocytopenia, Grade 2” value [2, 5] was 0 and the “Monocytopenia, Grade 3” value [2, 5] was 0. The “Monocytopenia, Grade 4” value [2, 5] was 1, the “Monocytopenia, Total” value [2, 5] was 1 and the “Neutrophils/granulocytes (ANC/AGC), Grade 1” value [2, 5] was 3. The “Neutrophils/granulocytes (ANC/AGC), Grade 2” value [2, 5] was 10, the “Neutrophils/granulocytes (ANC/AGC), Grade 3” value [2, 5] was 5 and the “Neutrophils/granulocytes (ANC/AGC), Grade 4” value [2, 5] was 1. The “Neutrophils/granulocytes (ANC/AGC), Total” value [2, 5] was 19, the “Platelets, Grade 2” value [2, 5] was 8 and the “Platelets, Grade 3” value [2, 5] was 9. For the same compound, the “Hypotension, Grade 1” value [2, 6] was 0, the “Hypotension, Grade 2” value [2, 6] was 1 and the “Hypotension, Grade 3” value [2, 6] was 0. The “Hypotension, Grade 4” value [2, 6] was 0, the “Hypotension, Total” value [2, 6] was 1 and the “Fatigue (asthenia, lethargy, malaise), Grade 1” value [2, 7] was 4. The “Fatigue (asthenia, lethargy, malaise), Grade 3” value [2, 7] was 8, the “Fatigue (asthenia, lethargy, malaise), Grade 4” value [2, 7] was 0 and the “Fatigue (asthenia, lethargy, malaise), Total” value [2, 7] was 26. For the same compound, the “Fever (in the absence of neutropenia), Grade 1” value [2, 7] was 0, the “Fever (in the absence of neutropenia), Grade 2” value [2, 7] was 1 and the “Fever (in the absence of neutropenia), Grade 3” value [2, 7] was 0. The “Fever (in the absence of neutropenia), Grade 4” value [2, 7] was 0, the “Fever (in the absence of neutropenia), Total” value [2, 7] was 1 and the “Insomnia, Grade 1” value [2, 7] was 2. For the same compound, the “Insomnia, Grade 2” value [2, 7] was 5, the “Insomnia, Grade 3” value [2, 7] was 0 and the “Insomnia, Grade 4” value [2, 7] was 0. The “Insomnia, Total” value [2, 7] was 7, the “Weight loss, Grade 1” value [2, 7] was 2 and the “Weight loss, Grade 2” value [2, 7] was 0. The “Weight loss, Grade 3” value [2, 7] was 0, the “Weight loss, Grade 4” value [2, 7] was 0 and the “Weight loss, Total” value [2, 7] was 2. For the same compound, the “Nail changes, Grade 1” value [2, 8] was 1, the “Nail changes, Grade 2” value [2, 8] was 0 and the “Nail changes, Grade 3” value [2, 8] was 0. The “Nail changes, Grade 4” value [2, 8] was 0, the “Nail changes, Total” value [2, 8] was 1 and the “Pruritus/itching/Dry skin/Flushing, Grade 2” value [2, 8] was 0. For the same compound, the “Pruritus/itching/Dry skin/Flushing, Grade 3” value [2, 8] was 0, the “Pruritus/itching/Dry skin/Flushing, Grade 4” value [2, 8] was 0 and the “Pruritus/itching/Dry skin/Flushing, Total” value [2, 8] was 7. For the same compound, the “Rash/desquamation, Grade 1” value [2, 8] was 2, the “Rash/desquamation, Grade 2” value [2, 8] was 1 and the “Rash/desquamation, Grade 3” value [2, 8] was 0. For the same compound, the “Rash/desquamation, Grade 4” value [2, 8] was 0, the “Rash/desquamation, Total” value [2, 8] was 3 and the “Anorexia/Taste Alteration, Grade 1” value [2, 9] was 4. The “Anorexia/Taste Alteration, Grade 3” value [2, 9] was 1, the “Anorexia/Taste Alteration, Grade 4” value [2, 9] was 0 and the “Anorexia/Taste Alteration, Total” value [2, 9] was 12. The “Constipation/Dehydration, Grade 1” value [2, 9] was 6, the “Constipation/Dehydration, Grade 2” value [2, 9] was 8 and the “Constipation/Dehydration, Grade 3” value [2, 9] was 0. The “Constipation/Dehydration, Grade 4” value [2, 9] was 0, the “Mucositis/stomatitis, Grade 1” value [2, 9] was 2 and the “Mucositis/stomatitis, Grade 2” value [2, 9] was 0. The “Mucositis/stomatitis, Grade 3” value [2, 9] was 0, the “Mucositis/stomatitis, Grade 4” value [2, 9] was 0 and the “Mucositis/stomatitis, Total” value [2, 9] was 2. The “Nausea, Grade 2” value [2, 9] was 0, the “Nausea, Grade 3” value [2, 9] was 0 and the “Nausea, Grade 4” value [2, 9] was 0. For the same compound, the “Hemorrhage, GI - Duodenum, Grade 1” value [2, 10] was 0, the “Hemorrhage, GI - Duodenum, Grade 2” value [2, 10] was 0 and the “Hemorrhage, GI - Duodenum, Grade 3” value [2, 10] was 1. The “Hemorrhage, GI - Duodenum, Grade 4” value [2, 10] was 0, the “Hemorrhage, GI - Duodenum, Total” value [2, 10] was 1 and the “Febrile neutropenia, Grade 1” value [2, 11] was 0. For the same compound, the “Febrile neutropenia, Grade 2” value [2, 11] was 0, the “Febrile neutropenia, Grade 3” value [2, 11] was 1 and the “Febrile neutropenia, Grade 4” value [2, 11] was 2. For the same compound, the “Febrile neutropenia, Total” value [2, 11] was 3, the “Infection - ANC grade 0–2, Grade 1” value [2, 11] was 3 and the “Infection - ANC grade 0–2, Grade 2” value [2, 11] was 4. For the same compound, the “Infection - ANC grade 0–2, Grade 3” value [2, 11] was 0, the “Infection - ANC grade 0–2, Grade 4” value [2, 11] was 2 and the “Infection - ANC grade 0–2, Total” value [2, 11] was 9. For the same compound, the “Infection with unknown ANC, Grade 1” value [2, 11] was 2, the “Infection with unknown ANC, Grade 2” value [2, 11] was 1 and the “Infection with unknown ANC, Grade 3” value [2, 11] was 0. For the same compound, the “Infection with unknown ANC, Grade 4” value [2, 11] was 0, the “Infection with unknown ANC, Total” value [2, 11] was 3 and the “ALT, SGPT, Alkaline Phosphatase, Grade 1” value [2, 12] was 8. For the same compound, the “ALT, SGPT, Alkaline Phosphatase, Grade 2” value [2, 12] was 0, the “ALT, SGPT, Alkaline Phosphatase, Grade 3” value [2, 12] was 0 and the “ALT, SGPT, Alkaline Phosphatase, Grade 4” value [2, 12] was 0. For the same compound, the “ALT, SGPT, Alkaline Phosphatase, Total” value [2, 12] was 8, the “Electrolyte abnormalities, Grade 1” value [2, 12] was 8 and the “Electrolyte abnormalities, Grade 2” value [2, 12] was 0. For the same compound, the “Electrolyte abnormalities, Grade 3” value [2, 12] was 0, the “Electrolyte abnormalities, Grade 4” value [2, 12] was 0 and the “Electrolyte abnormalities, Total” value [2, 12] was 8. The “Extremity-lower (gait/walking), Grade 1” value [2, 13] was 1, the “Extremity-lower (gait/walking), Grade 2” value [2, 13] was 0 and the “Extremity-lower (gait/walking), Grade 3” value [2, 13] was 0. For the same compound, the “Extremity-lower (gait/walking), Grade 4” value [2, 13] was 0, the “Extremity-lower (gait/walking), Total” value [2, 13] was 1 and the “Muscle weakness – Lower extremity, Grade 1” value [2, 13] was 0. The “Muscle weakness – Lower extremity, Grade 2” value [2, 13] was 3, the “Muscle weakness – Lower extremity, Grade 3” value [2, 13] was 1 and the “Muscle weakness – Lower extremity, Grade 4” value [2, 13] was 0. For the same compound, the “Muscle weakness – Lower extremity, Total” value [2, 13] was 4, the “Dizziness, Grade 1” value [2, 14] was 0 and the “Dizziness, Grade 2” value [2, 14] was 1. The “Dizziness, Grade 3” value [2, 14] was 0, the “Dizziness, Grade 4” value [2, 14] was 0 and the “Dizziness, Total” value [2, 14] was 1. For the same compound, the “Neuropathy: sensory, Grade 1” value [2, 14] was 1, the “Neuropathy: sensory, Grade 2” value [2, 14] was 0 and the “Neuropathy: sensory, Grade 3” value [2, 14] was 0. For the same compound, the “Neuropathy: sensory, Grade 4” value [2, 14] was 0, the “Neuropathy: sensory, Total” value [2, 14] was 1 and the “Dyspnea, Grade 1” value [2, 15] was 1. The “Dyspnea, Grade 2” value [2, 15] was 0, the “Dyspnea, Grade 3” value [2, 15] was 0 and the “Dyspnea, Grade 4” value [2, 15] was 0. For the same compound, the “Dyspnea, Total” value [2, 15] was 1, the “Hiccoughs (hiccups, singultus), Grade 1” value [2, 15] was 2 and the “Hiccoughs (hiccups, singultus), Grade 2” value [2, 15] was 1. For the same compound, the “Hiccoughs (hiccups, singultus), Grade 3” value [2, 15] was 0, the “Hiccoughs (hiccups, singultus), Grade 4” value [2, 15] was 0 and the “Hiccoughs (hiccups, singultus), Total” value [2, 15] was 3. For the same compound, the “DLT per Cohort” value ([2]; Level 5.5, 7.5 mg/m2/day daily × 5, n=7, cycle 1) was “one of seven”, the “DLT per Cohort” value ([2]; Level 6, 8.9 mg/m2/day daily × 5, n=4, cycle 1) was “two of four” and the “Day of ANC and platelet nadir” value ([2]; MTD level, cycle 1, recovered prior to day 22) was 10 to 14 days. The “maximum tolerated dosage (MTD)” value ([2]; iv over 1 hour daily × 5, every 21 days) was 7.5 mg/m^2/day, the “Patients with dose limiting toxicities” value ([2]; of 26 patients, 9 dosage levels) was 5 patients and the “recommended phase II dosage” value ([2]; ×5 q 21 days) was 7.5 mg/m^2/day. For the same compound, the “metabolism by UGT1A8” value (UGT1A8) was “extensively metabolized”.

From paper PMC2831464 (Clinical cancer research : an official journal of the …, 2010)
